Activity calls are given as the source filed them. The rule behind the calls is not given here.
Legend:
Scedosporium apiospermum = test: Antifungal activity against Scedosporium apiospermum SCAP1 assessed as reduction in microbial growth […] by broth microdilution method; format: functional
Mucor circinelloides = test: Antifungal activity against Mucor circinelloides MURI1 assessed as reduction in microbial growth after 24 hrs by broth microdilution method; format: functional
Summary of the method: (§1)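 CLSI M38 broth microdilution in RPMI 1640 buffered to pH 7.0 with MOPS. Drugs were diluted in DMSO then medium; final range 0.032-16 mg/L. Conidia or sporangiospores came from 7-day potato dextrose agar cultures; diluted (2×) inocula were 0.9×10^4–4.7×10^4 CFU/mL. Incubation at 35 °C, read at 48 h except Zygomycetes at 24 h. MIC read visually as lowest concentration preventing 100% growth; duplicate.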

Fusarium sp. = test: Antifungal activity against Fusarium sp. assessed as reduction in microbial growth […] by broth microdilution method; format: functional
Rhizopus arrhizus [1] = test: Antifungal activity against Rhizopus oryzae RHPOR2 assessed as reduction in microbial growth after 24 hrs by broth microdilution method; format: functional; summary of the method: as §1
Rhizopus arrhizus [2] = test: Antifungal activity against Rhizopus oryzae RHPOR1 assessed as reduction in microbial growth after 24 hrs by broth microdilution method; format: functional; summary of the method: as §1
[3] = tested on: Pichia kudriavzevii (Candida krusei); test: Antifungal activity against fluconazole-resistant Candida krusei CAKR7 assessed as reduction in microbial growth after 24 hrs by resazurin staining based spectrofluorometric method; conditions: CAKR7, 24 h
[4] = tested on: Pichia kudriavzevii (Candida krusei); test: Antifungal activity against fluconazole-resistant Candida krusei CAKR8 assessed as reduction in microbial growth after 24 hrs by resazurin staining based spectrofluorometric method; conditions: CAKR8, 24 h
Aspergillus fumigatus [5] = test: Antifungal activity against Aspergillus fumigatus ASFU76 assessed as reduction in microbial growth after 48 hrs by resazurin staining based spectrofluorometric method; format: functional
Summary of the method: (§2)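 A. fumigatus conidia counted by microscope and inoculated at 10^4 cells mL⁻¹ in RPMI 1640 with 0.165 M MOPS, 2% glucose and antibiotics. Drugs were dissolved in DMSO (fluconazole in water), then diluted in medium. Plates ran 48 h at 37 °C, then resazurin for 20 h, read by fluorescence at ex 550/em 590 nm. MIC is 80% growth inhibition by linear regression; triplicate, mean±SD.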

Aspergillus fumigatus [6] = test: Antifungal activity against Aspergillus fumigatus ASFU77 assessed as reduction in microbial growth after 48 hrs by resazurin staining based spectrofluorometric method; format: functional; summary of the method: as §2
Aspergillus fumigatus [7] = test: Antifungal activity against Aspergillus fumigatus ASFU7 assessed as reduction in microbial growth after 48 hrs by resazurin staining based spectrofluorometric method; format: functional; summary of the method: as §2
Nakaseomyces glabratus = test: Antifungal activity against fluconazole-sensitive Candida glabrata CAGL2 assessed as reduction in microbial growth after 24 hrs by resazurin staining based spectrofluorometric method; format: functional
Summary of the method: (§3)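 Yeasts in RPMI 1640 with 0.165 M MOPS, 2% glucose and antibiotics, final 10³ cells mL⁻¹. Drugs in DMSO (fluconazole in water) were diluted in medium. Plates ran 24 h at 37 °C, then resazurin for 4 h, fluorescence ex 550/em 590 nm. MIC is 50% growth inhibition by linear regression; triplicate, mean±SD.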

Candida albicans [8] = test: Antifungal activity against fluconazole-susceptible Candida albicans CAAL93 assessed as reduction in microbial growth after 24 hrs by resazurin staining based spectrofluorometric method; format: functional; summary of the method: as §3
Candida albicans [9] = test: Antifungal activity against fluconazole-resistant Candida albicans DSY735 over expression of CDR1/CDR2 assessed as reduction in microbial growth after 24 hrs by resazurin staining based spectrofluorometric method; format: functional
Summary of the method: (§4)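 Broth microdilution in RPMI 1640 with 0.165 M MOPS, 2% glucose and antibiotics; yeast inoculum at 10³ cells mL⁻¹ final. Compounds were dissolved in DMSO (fluconazole in water) and diluted in medium, then incubated 24 h at 37 °C. Viability was read by resazurin fluorescence (ex 550/em 590 nm) after 4 h. MIC was taken as 50% growth inhibition, by linear regression; triplicate experiments.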

Candida albicans [10] = test: Antifungal activity against fluconazole-resistant Candida albicans DSY292 harboring Erg1l G464S/R467K/Y132 mutant assessed as reduction in microbial growth after 24 hrs by resazurin staining based spectrofluorometric method; format: functional; summary of the method: as §4
Candida albicans [11] = test: Antifungal activity against Candida albicans DSY292 harboring Erg1l G464S/R467K/Y132 mutant infected in Swiss mouse assessed as survival at 15 mg/kg, po after 8 days; format: functional, organism-based; conditions: time 8.0 day
Summary of the method: (§5)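 Swiss mice (~25 g) immunosuppressed with prednisolone 30 mg/kg s.c. one day before challenge; day 0 i.v. infection with C. albicans blastoconidia (5.10⁶ yeast/mL, 100 µL). Oral dosing 1 h post-infection, once daily for 5 days, 10 mg/kg (CAAL93) or 15 mg/kg (DSY292), vehicle 40% DMSO/25% Tween80/35% olive oil. Mice given 50% grapefruit juice ad libitum. Survival followed 14 days (log-rank Mantel-Cox).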

Candida albicans [12] = test: Inhibition of sterol biosynthesis in Candida albicans CAAL93 assessed as lanosterol level at 10 ng/ml after 18 hrs by GC-MS analysis (reference value: 1.6%); format: functional; design: scale not given: the % may be the effect or the level left
Summary of the method: (§6)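 C. albicans CAAL93 blastospores were grown 18 h at 35 °C with stirring in 50 mL Sabouraud broth, with drug added before incubation. Cells were pelleted and saponified in ethanolic KOH at 80 °C for 60 min, and sterols extracted with hexane. Analysis by GC-MS (EI 70 eV, splitless injection at 250 °C, helium carrier); sterols identified by fragmentation pattern.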

Candida albicans [13] = test: Inhibition of sterol biosynthesis in Candida albicans CAAL93 assessed as other sterols level at 10 ng/ml after 18 hrs by GC-MS analysis (Rvb < 1%); format: functional; design: scale not given: the % may be the effect or the level left; summary of the method: as §6
Candida albicans [14] = test: Inhibition of sterol biosynthesis in Candida albicans CAAL93 assessed as 14alpha-methylfecosterol level at 10 ng/ml after 18 hrs by GC-MS analysis relative to control; format: functional; design: scale not given: the % may be the effect or the level left; summary of the method: as §6
Candida albicans [15] = test: Antifungal activity against Candida albicans CAAL93 infected in Swiss mouse assessed as reduction in kidney fungal burden at 10 mg/kg, po after 14 days; format: functional, organism-based; conditions: time 14.0 day
Candida albicans [16] = test: Antifungal activity against Candida albicans CAAL93 infected in Swiss mouse assessed as survival at 10 mg/kg, po after 14 days relative to control; format: functional; conditions: 336 h, time 14 day; summary of the method: as §5
Candida albicans [17] = test: Inhibition of sterol biosynthesis in Candida albicans CAAL93 assessed as eburicol level at 10 ng/ml after 18 hrs by GC-MS analysis relative to control; format: functional; design: scale not given: the % may be the effect or the level left; summary of the method: as §6
Candida albicans [18] = test: Inhibition of sterol biosynthesis in Candida albicans CAAL93 assessed as ergosterol level at 10 ng/ml after 18 hrs by GC-MS analysis (reference value: 89.7%); format: functional; design: scale not given: the % may be the effect or the level left; summary of the method: as §6
Candida albicans [19] = test: Inhibition of sterol biosynthesis in Candida albicans CAAL93 assessed as ergostadienol level at 10 ng/ml after 18 hrs by GC-MS analysis (reference value: 1.6%); format: functional; design: scale not given: the % may be the effect or the level left; summary of the method: as §6
Candida albicans [20] = test: Inhibition of sterol biosynthesis in Candida albicans CAAL93 assessed as episterol level at 10 ng/ml after 18 hrs by GC-MS analysis (reference value: 2%); format: functional; design: scale not given: the % may be the effect or the level left; summary of the method: as §6
Candida albicans [21] = test: Inhibition of sterol biosynthesis in Candida albicans CAAL93 assessed as fecosterol level at 10 ng/ml after 18 hrs by GC-MS analysis relative to control; format: functional; design: scale not given: the % may be the effect or the level left; summary of the method: as §6
Candida albicans [22] = test: Antifungal activity against Candida albicans DSY292 harboring Erg1l G464S/R467K/Y132 mutant infected in Swiss mouse assessed as survival at 15 mg/kg, po after 5 days; format: functional, organism-based; conditions: time 5.0 day; summary of the method: as §5
Candida albicans [23] = test: Inhibition of sterol biosynthesis in Candida albicans CAAL93 assessed as zymosterol level at 10 ng/ml after 18 hrs by GC-MS analysis (reference value: 1.6%); format: functional; design: scale not given: the % may be the effect or the level left; summary of the method: as §6

| SMILES | MIC (Scedosporium apiospermum) | MIC (Mucor circinelloides) | MIC (Fusarium sp.) | MIC (Rhizopus arrhizus [1]) | MIC (Rhizopus arrhizus [2]) | MIC [3] | MIC [4] | MIC (Aspergillus fumigatus [6]) | MIC (Aspergillus fumigatus [7]) | also measured |
| --- | --- | --- | --- | --- | --- | --- | --- | --- | --- | --- |
| C[C@@H]1[C@H](O)[C@@H](C)/C=C/C=C/C=C/C=C/C=C/C=C/C=C/[C@H](O[C@@H]2O[C@H](C)[C@@H](O)[C@H](N)[C@@H]2O)C[C@@H]2O[C@](O)(C[C@@H](O)C[C@@H](O)[C@H](O)CC[C@@H](O)C[C@@H](O)CC(=O)O[C@H]1C)C[C@H](O)[C@H]2C(=O)O [AMPHOTERICIN B] | > 8 µg/mL | 0.19 µg/mL | 12 µg/mL | 0.5 µg/mL | 0.19 µg/mL |  |  |  |  |  |
| C[C@@H](n1ncc2cc(-c3ccc([N+](=O)[O-])cc3)cn2c1=O)[C@](O)(Cn1cncn1)c1ccc(F)cc1F | > 16 µg/mL | 0.25 µg/mL | 12 µg/mL | 0.25 µg/mL | 0.0625 µg/mL | 0.066 µg/mL | 0.039 µg/mL |  |  |  |
| C[C@@H](n1ncc2cc(-c3ccc(C#N)cc3)cn2c1=O)[C@](O)(Cn1cncn1)c1ccc(F)cc1F | > 16 µg/mL | 0.75 µg/mL | 10 µg/mL | 0.25 µg/mL | 0.125 µg/mL | 0.058 µg/mL | 0.101 µg/mL | > 100 µg/mL | > 100 µg/mL | MIC (Aspergillus fumigatus [5]): > 100 µg/mL |
| C[C@@H](n1ncc2cc(-c3ccccc3)cn2c1=O)[C@](O)(Cn1cncn1)c1ccc(F)cc1F |  |  |  |  |  | 0.013 µg/mL | 0.014 µg/mL |  |  |  |
| C[C@@H](n1ncc2cc(Br)cn2c1=O)[C@](O)(Cn1cncn1)c1ccc(F)cc1F | 4 µg/mL | 8 µg/mL | > 16 µg/mL | 8 µg/mL | 4 µg/mL | 0.251 µg/mL | 0.076 µg/mL | 6.74 µg/mL | 6.66 µg/mL | MIC (Nakaseomyces glabratus): 0.014 µg/mL; MIC (Candida albicans [8]): 0.002 µg/mL; MIC (Candida albicans [9]): 0.14 µg/mL; MIC (Candida albicans [10]): 0.155 µg/mL |
| CC[C@@H]([C@H](C)O)n1ncn(-c2ccc(N3CCN(c4ccc(OC[C@@H]5CO[C@@](Cn6cncn6)(c6ccc(F)cc6F)C5)cc4)CC3)cc2)c1=O [POSACONAZOLE] | 1.25 µg/mL | 0.19 µg/mL | > 8 µg/mL | 0.5 µg/mL | 0.19 µg/mL |  |  |  |  |  |
| C[C@@H](c1ncncc1F)[C@](O)(Cn1cncn1)c1ccc(F)cc1F [VORICONAZOLE] | 0.5 µg/mL | > 8 µg/mL | 6 µg/mL | 8 µg/mL |  | 0.817 µg/mL | 0.24 µg/mL |  |  | Survival (Candida albicans [11]): inactive |
| CCC(C)n1ncn(-c2ccc(N3CCN(c4ccc(OCC5COC(Cn6cncn6)(c6ccc(Cl)cc6Cl)O5)cc4)CC3)cc2)c1=O (configuration not stated) [ITRACONAZOLE] | 0.5 µg/mL | 0.19 µg/mL | > 16 µg/mL | 1.12 µg/mL | 0.19 µg/mL |  |  | > 100 µg/mL | 0.5 µg/mL |  |
| OC(Cn1cncn1)(Cn1cncn1)c1ccc(F)cc1F [FLUCONAZOLE] |  |  |  |  |  | > 3 µg/mL | > 10 µg/mL |  |  | Activity (Candida albicans [12]): 13.1%; Activity (Candida albicans [13]): 7.3%; Activity (Candida albicans [14]): 2%; Activity (Candida albicans [15]): Active; survival at 10 mg/kg (Candida albicans [16]): 100%; Activity (Candida albicans [17]): 2.2%; Activity (Candida albicans [18]): 57.8%; Activity (Candida albicans [19]): 3.2%; Activity (Candida albicans [20]): 8.8%; Activity (Candida albicans [21]): 2.8%; Survival (Candida albicans [22]): inactive; Activity (Candida albicans [23]): 2.8% |
| C[C@@H](n1ncc2cccn2c1=O)[C@](O)(Cn1cncn1)c1ccc(F)cc1F | > 16 µg/mL | 16 µg/mL | > 16 µg/mL | 8 µg/mL | 4 µg/mL | 0.625 µg/mL | 1.15 µg/mL |  |  |  |

From ChEMBL document CHEMBL4680186, “New azole antifungals with a fused triazinone scaffold” (Eur J Med Chem, 2020)
